# Assays:
# 4T1 tumor-bearing mice [1] = assay: In vivo anti-tumor research in 4T1 tumor-bearing mice; set-up: species or system BALB/c mice
# Outline: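 Female BALB/c mice (6 weeks, 16–18 g) received 4T1 cells (1 × 10^7 cells per mL, 100 μL) s.c. into the right forelimb axilla. At about 100 mm3 tumor volume, mice were randomised (n = 5) to saline, free drug, or drug-loaded hydrogel (1 mg mL-1 drug : 20 mg mL-1 peptide). Dosing was s.c. near the tumor at 100 μL/20 g, giving […], on day 1. Weight and tumor volume were recorded. Tumors and organs were taken at day 7, formalin-fixed, H&E and TUNEL stained.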
# 4T1 tumor-bearing mice [2] = assay: In vivo biological distribution analysis; set-up: species or system BALB/c mice; conditions: DiR 1 mg kg^−1 s.c. near the tumor, n = 3
# Outline: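 4T1 tumor-bearing mice (tumor about 200 mm3) were randomised (n = 3) to free near-infrared dye DiR at 1 mg kg-1 or hydrogel-loaded DiR at the equivalent dose, injected s.c. near the tumor at 100 μL/20 g. Anaesthetised mice were imaged live at 1, 6, 12, 24, 48 and 96 h (λex 748 nm, λem 780 nm). At 96 h, mice were euthanised and organs collected.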
SMILES,"tumor growth inhibition (4T1 tumor-bearing mice [1]; 7 days, versus NS group, n = 5)","body weight of mice at start (4T1 tumor-bearing mice [1]; day 1, s.c. near the tumor, DOX 1 mg mL^−1, 100 μL/20 g, n = 5)","histology of major organs (H&E) (4T1 tumor-bearing mice [1]; heart, liver, spleen, lung, kidney after 7 days of treatment)","body weight of mice at end (4T1 tumor-bearing mice [1]; within 7 days, s.c. near the tumor, DOX 1 mg mL^−1, 100 μL/20 g, n = 5)",ex vivo fluorescence distribution in tumor and organs (4T1 tumor-bearing mice [2]; 96 hours after administration),in vivo fluorescence over time (4T1 tumor-bearing mice [2]; live imaging 1–96 hours)
"COc1cccc2c1C(=O)c1c(O)c3c(c(O)c1C2=O)C[C@@](O)(C(=O)CO)C[C@@H]3O[C@H]1C[C@H](N)[C@H](O)[C@H](C)O1 [DOX, doxorubicin]",significant tumor growth inhibition,18.8 g,significant necrosis of heart and liver cells,16.9 g,–,–
CCCCCCCCCCCCCCCCCCN1/C(=C/C=C/C=C/C=C/C2=[N+](CCCCCCCCCCCCCCCCCC)c3ccccc3C2(C)C)C(C)(C)c2ccccc21.[I-] [DiR],–,–,–,–,widespread fluorescence distribution,rapidly decreased over time
